Assay results reported in PubChem BioAssay AID488830 (Molecular Libraries Program, Specialized Chemistry Center, …, 2010).
Active and inactive are the calls of the source.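 How the source made its calls: active means IC50 at or below 10 µM; inactive means the rest.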

Tested on: HeLa UbG76V-GFP reporter turnover, GFP imaging
Test: blockers of UbG76V-GFP proteasomal turnover – imaging, human cell line, second optimization round, SAR follow-up (AID 488830)
In short: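 test system = UbG76V-GFP reporter HeLa cells | probe or stimulus = 4 µM MG132 reporter-loading pre-treatment | timing = 1 h MG132, 70–170 min compound chase | technique = GFP fluorescence imaging, mean per-cell intensity over ~500 cells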

Row | IC50 | SMILES
1 | 8.6 µM | COc1ccc2nc(NCc3ccccc3)nc(NCc3ccccc3)c2c1
2 | > 25 µM (inactive) | CC(C)(C)NC(=O)Nc1ccc2nccnc2c1
3 | 18 µM (inactive) | Clc1cccc(Nc2nc(NCc3ccccc3Cl)c3ccccc3n2)c1
4 | 10 µM (inactive) | COc1cccc2c(NCc3ccccc3)nc(NCc3ccccc3)nc12
5 | 7.6 µM | Clc1ccc(CNc2nc(Nc3cccc(Cl)c3)nc3ccccc23)cc1
6 | > 30 µM (inactive) | O=S(=O)(NC1CCCCC1)c1ccc(Br)cc1
7 | 10 µM (inactive) | c1ccc(CNc2nc(N3CCCc4ccccc43)nc3ccccc23)cc1
8 | > 25 µM (inactive) | CC1(C)N(O)CC(c2cccs2)=[N+]1[O-]
9 | 9.7 µM | Cc1cccc(CNc2nc(Nc3cccc(Cl)c3)nc3ccccc23)c1
10 | 6.3 µM | Fc1cccc(CNc2nc(Nc3cccc(Cl)c3)nc3ccccc23)c1
11 | 7.2 µM | c1ccc(Nc2nc(Nc3ccccc3)c3ccccc3n2)cc1
12 | 15 µM (inactive) | Fc1ccccc1CNc1nc(Cl)nc2ccccc12
13 | 9.3 µM | COc1ccc(F)cc1Nc1nc(NCc2ccccc2)c2ccccc2n1
14 | 4.7 µM | COc1ccc(Nc2nc(NCc3ccccc3)c3ccccc3n2)cc1F
15 | 8 µM | Fc1ccccc1-c1nc(NCc2ccccc2)c2ccccc2n1
16 | 22 µM (inactive) | Cc1cccc(CNc2nc(Cl)nc3ccccc23)c1
17 | 19 µM (inactive) | O=[N+]([O-])c1cccc(Nc2nc(NCc3ccccc3)c3ccccc3n2)c1
18 | 7 µM | Cc1ccc(Cl)cc1Nc1nc(NCc2ccccc2)c2ccccc2n1

Row | IC50 | SMILES
19 | 12 µM (inactive) | Clc1cccc(Nc2nc(NCc3ccccc3Br)c3ccccc3n2)c1
20 | 19 µM (inactive) | Clc1nc(NCc2cccc(Br)c2)c2ccccc2n1
21 | 5.5 µM | Cc1c(Cl)cccc1Nc1nc(NCc2ccccc2)c2ccccc2n1
22 | 18 µM (inactive) | COc1ccc(CNc2nc(Cl)nc3ccccc23)cc1
23 | 19 µM (inactive) | FC(F)(F)c1ccc2c(NCc3ccccc3)nc(NCc3ccccc3)nc2c1
24 | 13 µM (inactive) | Fc1cccc2nc(NCc3ccccc3)nc(NCc3ccccc3)c12
25 | 21 µM (inactive) | Cc1ccc(Nc2nc(Nc3ccc(C)cc3)c3ccccc3n2)cc1
26 | 11 µM (inactive) | Clc1nc(NCc2ccccc2Cl)c2ccccc2n1
27 | 16 µM (inactive) | Clc1cccc2nc(NCc3ccccc3)nc(NCc3ccccc3)c12
28 | 12 µM (inactive) | Cc1ccc(CNc2nc(Nc3cccc(Cl)c3)nc3ccccc23)cc1
29 | 9.9 µM | COc1cccc(CNc2nc(Nc3cccc(Cl)c3)nc3ccccc23)c1
30 | 9.9 µM | Clc1cccc(Nc2nc(NCc3cccc(Br)c3)c3ccccc3n2)c1
31 | > 25 µM (inactive) | Cc1ccccc1CNc1nc(Cl)nc2ccccc12
32 | 8.8 µM | COc1cc2nc(NCc3ccccc3)nc(NCc3ccccc3)c2cc1OC
33 | > 25 µM (inactive) | Cc1ccc(C2=[N+]([O-])C3(CCCCC/C3=N\O)N(O)C2(C)C)o1 (stereo unspecified)
34 | > 30 µM (inactive) | Brc1cccc2c(NCc3ccccc3)nc(NCc3ccccc3)nc12
35 | 7 µM | c1ccc(CNc2nc(N3CCOc4ccccc43)nc3ccccc23)cc1
36 | 15 µM (inactive) | Clc1cccc(CNc2nc(Nc3cccc(Cl)c3)nc3ccccc23)c1

More lines, now with the values behind:

Row | SMILES | IC50
37 | COc1ccc(CNc2nc(Nc3cccc(Cl)c3)nc3ccccc23)cc1 | 11 µM (inactive)
38 | Fc1ccccc1CNc1nc(Nc2cccc(Cl)c2)nc2ccccc12 | 7.8 µM
39 | FC(F)(F)c1cccc(Nc2nc(NCc3ccccc3)c3ccccc3n2)c1 | 21 µM (inactive)
40 | CCOC(=O)NC(NC(=O)OCC)C(=O)c1ccc(F)cc1 | > 25 µM (inactive)
41 | Clc1ccc(CNc2nc(Cl)nc3ccccc23)cc1 | 14 µM (inactive)
42 | Clc1cccc(Nc2nc(NCc3ccc(Br)cc3)c3ccccc3n2)c1 | 10 µM (inactive)
43 | Clc1nc(NCc2ccc(Br)cc2)c2ccccc2n1 | 15 µM (inactive)
44 | O=C(NCc1ccco1)c1cc(S(=O)(=O)N2CCOCC2)ccc1Cl | > 25 µM (inactive)
45 | Cc1ccc(F)cc1Nc1nc(NCc2ccccc2)c2ccccc2n1 | 5 µM
46 | Cc1c(F)cccc1Nc1nc(NCc2ccccc2)c2ccccc2n1 | 3.7 µM
47 | Brc1ccc2c(NCc3ccccc3)nc(NCc3ccccc3)nc2c1 | 10 µM (inactive)
48 | O=C(C1CCCN(S(=O)(=O)c2cnc[nH]2)C1)N(CCc1ccccc1)Cc1ccccc1 (stereo unspecified) | 12 µM (inactive)
49 | COc1ccc(Nc2nc(Nc3cccc(Cl)c3)nc3ccccc23)cc1 | 13 µM (inactive)
50 | c1ccc(CNc2nc(N3CCNc4ccccc43)nc3ccccc23)cc1 | 6.3 µM
51 | c1ccc(CNc2nc(N3CCc4ccccc43)nc3ccccc23)cc1 | 11 µM (inactive)
52 | Cc1ccc(Nc2nc(Nc3cccc(Cl)c3)nc3ccccc23)cc1 | > 30 µM (inactive)
53 | N#Cc1ccc2c(NCc3ccccc3)nc(NCc3ccccc3)nc2c1 | 21 µM (inactive)
54 | Clc1ccc2c(NCc3ccccc3)nc(NCc3ccccc3)nc2c1 | 6.3 µM
55 | CC(C)n1c2ccccc2c2nnc(SCC(=O)OCN3C(=O)c4ccccc4C3=O)nc21 | 20 µM (inactive)
56 | COc1cccc(CNc2nc(Cl)nc3ccccc23)c1 | 13 µM (inactive)
57 | Fc1ccc2c(NCc3ccccc3)nc(NCc3ccccc3)nc2c1 | 6.1 µM
58 | Clc1ccc(Nc2nc(Nc3cccc(Cl)c3)nc3ccccc23)cc1 | 21 µM (inactive)
59 | Fc1ccc(CNc2nc(Cl)nc3ccccc23)cc1 | 21 µM (inactive)

Row | SMILES | IC50
60 | COc1c(F)cccc1Nc1nc(NCc2ccccc2)c2ccccc2n1 | 12 µM (inactive)
61 | Cc1ccc(CNc2nc(Cl)nc3ccccc23)cc1 | > 25 µM (inactive)
62 | Clc1ccc2nc(NCc3ccccc3)nc(NCc3ccccc3)c2c1 | 6.6 µM
63 | Clc1nc(NCc2ccccc2Br)c2ccccc2n1 | 13 µM (inactive)
64 | Clc1cccc(CNc2nc(Cl)nc3ccccc23)c1 | 18 µM (inactive)
65 | O=C1C(C=NCC2CCCO2)=C(O)c2ccccc21 (stereo unspecified) | > 25 µM (inactive)
66 | COc1ccccc1CNc1nc(Cl)nc2ccccc12 | 19 µM (inactive)
67 | Cc1cc(F)cc(Nc2nc(NCc3ccccc3)c3ccccc3n2)c1 | 5.4 µM
68 | Fc1ccc(CNc2nc(Nc3cccc(Cl)c3)nc3ccccc23)cc1 | 5.7 µM
69 | COc1ccccc1CNc1nc(Nc2cccc(Cl)c2)nc2ccccc12 | 11 µM (inactive)
70 | Clc1cccc(Nc2nc(Nc3ccccc3)c3ccccc3n2)c1 | 12 µM (inactive)
71 | Cc1ccc2c(NCc3ccccc3)nc(NCc3ccccc3)nc2c1 | 6.1 µM
72 | Fc1cccc(CNc2nc(Cl)nc3ccccc23)c1 | 20 µM (inactive)
73 | Fc1cccc2c(NCc3ccccc3)nc(NCc3ccccc3)nc12 | 18 µM (inactive)
74 | CN1CCN(S(=O)(=O)c2ccc(NC(=O)c3cccc(S(=O)(=O)N4CCCC4)c3)cc2)CC1 | > 25 µM (inactive)
75 | COc1c(Cl)cccc1Nc1nc(NCc2ccccc2)c2ccccc2n1 | 6.3 µM
76 | CC(C)Sc1oc(-c2ccco2)nc1S(=O)(=O)c1ccc(F)cc1 | 28 µM (inactive)
77 | CC(=O)Nc1ccc(NC(=O)c2ccccc2F)cc1 | > 25 µM (inactive)
78 | Fc1ccc2nc(NCc3ccccc3)nc(NCc3ccccc3)c2c1 | 8.2 µM
79 | Cc1ccc(Nc2nc(NCc3ccccc3)c3ccccc3n2)cc1F | 5.2 µM
80 | COc1ccc(Nc2nc(Nc3ccc(OC)cc3)c3ccccc3n2)cc1 | 23 µM (inactive)
81 | COc1ccc(Cl)cc1Nc1nc(NCc2ccccc2)c2ccccc2n1 | 16 µM (inactive)
